Laboratory results from article PMC3794531 (Biomolecules & Therapeutics, 2012).

Tests used:
[1] = system: colon cancer-induced mice; test: In vivo survival test in colon cancer-induced mice; conditions: intravenous, n=4
How it was run: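 Mice were anesthetized and the cecum exteriorized by laparotomy. CT26 cells (1×10^6 in 50 μl) were injected into the cecal wall, then the gut was returned and the incision closed (surgical orthotopic implantation). Test compounds were given intravenously, and survival was followed over the experimental period.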

[2] = sodium phosphate (pH 7), 120 min; ref Tallman et al., 2005; cited from earlier work
MCF7 cells = test: MTT cytotoxicity test in MCF7 cells; assay type: cell-based; conditions: Homo sapiens, MCF7, 72 h
How it was run: (§1)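 Cells were grown in DMEM with 10% FBS, 100 unit/ml penicillin and 0.1 mg/ml streptomycin at 37℃ and 5% CO2, and split near 80% confluency. They were seeded at 1×10^5 cells/well and cultured 24 h to ~80% confluency, then exposed to test compound for 72 h. MTT (0.5 mg/ml in serum-free medium) was added for 2 h, and absorbance was read at 540 nm. Data are mean ± SD.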

[3] = Stability test in PBS, MCF7 cell lysates and rat plasma; assay type: in vitro ADME; conditions: 5 μM, 37℃
How it was run: (§2)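 Test compound (5 μM) was incubated at 37℃ in PBS, rat plasma, or MCF7 lysate. Lysate was prepared by adding PMSF, sonicating 10 sec, and centrifuging at 4℃ and 13,200 rpm for 15 min. Samples taken over time up to 120 min were quenched in ice-cold acetonitrile and centrifuged. Supernatant was diluted in 10 mM K2HPO4 pH 7.4 and run on C18 HPLC (K2HPO4:acetonitrile 62:38, 1 ml/min) with fluorescence detection (ex 380/em 540 nm). Data are mean ± SD.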

HT29 = test: MTT cytotoxicity test in HT29 cells; assay type: cell-based; conditions: Homo sapiens, HT-29, 72 h
How it was run: as §1

CT26 = test: MTT cytotoxicity test in CT26 cells; assay type: cell-based
How it was run: as §1

[4] = Proportion of total lactone form in PBS, MCF7 cell lysates and rat plasma; assay type: in vitro ADME; conditions: 37℃
How it was run: as §2

[5] = ref Kawato et al., 1991; cited from earlier work

| SMILES | survival time [1] [days] | percentage of SN-38 lactone remaining [2] | EC50 (MCF7 cells) [nM] | stability in MCF7 lysates ([3]; MCF7 lysates, up to 120 min) | compound remaining after 120 min ([3]; PBS) [%] | compound remaining after 120 min ([3]; rat plasma) | EC50 (HT29) [nM] | potency compared with irinotecan (CT26; MTT assay, CT26 and HT29 (Fig. 2)) | EC50 (CT26; Mus musculus, CT26, 72 h) [nM] | proportion of the lactone form at 120 min ([4]; MCF7 lysates) | proportion of the lactone form at 120 min ([4]; PBS) | proportion of the lactone form at 120 min ([4]; all 3 conditions (PBS, MCF7 lysates, plasma)) | initial proportion of the lactone form ([4]; early time points, all 3 conditions (PBS, MCF7 lysates, plasma), 5 μM) | proportion of the lactone form at 120 min ([4]; rat plasma) | potency relative to irinotecan in terms of in vitro cytotoxicity [5] [fold] | survived longer than the irinotecan-administered group [1] |
| --- | --- | --- | --- | --- | --- | --- | --- | --- | --- | --- | --- | --- | --- | --- | --- | --- |
| CCc1c2c(nc3ccc(OC(=O)N4CCC(N5CCCCC5)CC4)cc13)-c1cc3c(c(=O)n1C2)COC(=O)[C@]3(O)CC [irinotecan] | < 28 |  |  |  |  |  |  |  |  |  |  |  |  |  |  |  |
| CCc1c2c(nc3ccc(O)cc13)-c1cc3c(c(=O)n1C2)COC(=O)[C@]3(O)CC [SN-38, 7-ethyl-10-hydroxy-camptothecin] |  | around 40% | 248 | rather unstable | ~80 | about 60% | 1320 | much more potent than the parent compound irinotecan | 17300 | around 40% | around 40% | 30-40% | 80-90% | ~ 30% | 100 | at least 2 weeks |
